Data published in ChEMBL document CHEMBL4819017 (Eur J Med Chem, 2021).

Target: Phosphatidylinositol 4,5-bisphosphate 3-kinase catalytic subunit alpha isoform (Homo sapiens, UniProt P42336)
Experiment: Inhibition of human full length p110alpha (1 to 1068 residues) expressed in baculovirus-infected Sf21 cells by ADP-Hunter Plus assay

Chain of Phosphatidylinositol 4,5-bisphosphate 3-kinase catalytic subunit alpha isoform (P42336 whole entry, the tested form may be a part, canonical isoform): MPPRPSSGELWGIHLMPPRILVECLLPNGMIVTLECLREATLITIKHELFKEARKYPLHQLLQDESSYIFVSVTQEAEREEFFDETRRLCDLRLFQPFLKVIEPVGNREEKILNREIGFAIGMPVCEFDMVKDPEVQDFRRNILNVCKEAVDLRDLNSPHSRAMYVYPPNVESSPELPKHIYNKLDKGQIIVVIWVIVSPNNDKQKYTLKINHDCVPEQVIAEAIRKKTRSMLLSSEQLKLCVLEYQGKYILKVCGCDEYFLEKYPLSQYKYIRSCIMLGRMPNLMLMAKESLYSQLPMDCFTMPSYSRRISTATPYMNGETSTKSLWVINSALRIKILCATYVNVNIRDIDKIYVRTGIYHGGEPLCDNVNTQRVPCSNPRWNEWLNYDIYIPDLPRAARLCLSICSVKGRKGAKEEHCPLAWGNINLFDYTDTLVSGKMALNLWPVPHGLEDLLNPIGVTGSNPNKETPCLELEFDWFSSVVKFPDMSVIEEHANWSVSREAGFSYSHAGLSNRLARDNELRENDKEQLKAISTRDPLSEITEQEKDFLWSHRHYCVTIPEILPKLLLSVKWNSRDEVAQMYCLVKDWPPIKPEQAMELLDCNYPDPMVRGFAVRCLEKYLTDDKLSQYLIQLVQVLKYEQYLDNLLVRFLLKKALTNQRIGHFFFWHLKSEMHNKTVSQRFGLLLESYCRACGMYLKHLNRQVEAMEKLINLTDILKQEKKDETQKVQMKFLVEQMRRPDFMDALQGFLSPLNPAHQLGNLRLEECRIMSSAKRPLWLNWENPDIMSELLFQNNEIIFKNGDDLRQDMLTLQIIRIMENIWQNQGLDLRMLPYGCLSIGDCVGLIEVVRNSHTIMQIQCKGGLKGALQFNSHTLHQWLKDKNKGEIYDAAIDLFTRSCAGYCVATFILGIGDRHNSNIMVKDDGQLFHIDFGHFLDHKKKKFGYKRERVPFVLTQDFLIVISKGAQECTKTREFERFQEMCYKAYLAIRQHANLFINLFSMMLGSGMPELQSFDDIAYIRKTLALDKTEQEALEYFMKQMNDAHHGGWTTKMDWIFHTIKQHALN

| IC50 | Compound |
| --- | --- |
| 3 nM | COc1ncc2cc1NS(=O)(=O)c1cccc(c1)C(=O)NCc1cncc(c1)-c1cnc3ccc-2nn13 |
| 445 nM | COc1ncc2cc1NS(=O)(=O)c1cccc(c1)C(=O)NCc1cccc(c1)-c1cnn3ccc-2nc13 |
| 8.9 nM | COc1ncc2cc1NS(=O)(=O)c1cccc(c1)C(=O)NCc1cncc(c1)Cc1cnc3sc-2nn13 |

Target: Voltage-gated inwardly rectifying potassium channel KCNH2 (Homo sapiens, UniProt Q12809)
Experiment: Inhibition of human ERG by fluorescence polarization assay
How it was run: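 Predictor h-ERG membrane preparations (sonicated) incubated with test compound dilutions and fluorescent tracer (working 4X tracer at 4 nM) at room temperature for ≥1 h. Read-out by fluorescence polarization, ex 530/25, em 590/35.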

Chain of Voltage-gated inwardly rectifying potassium channel KCNH2 (Q12809 whole entry): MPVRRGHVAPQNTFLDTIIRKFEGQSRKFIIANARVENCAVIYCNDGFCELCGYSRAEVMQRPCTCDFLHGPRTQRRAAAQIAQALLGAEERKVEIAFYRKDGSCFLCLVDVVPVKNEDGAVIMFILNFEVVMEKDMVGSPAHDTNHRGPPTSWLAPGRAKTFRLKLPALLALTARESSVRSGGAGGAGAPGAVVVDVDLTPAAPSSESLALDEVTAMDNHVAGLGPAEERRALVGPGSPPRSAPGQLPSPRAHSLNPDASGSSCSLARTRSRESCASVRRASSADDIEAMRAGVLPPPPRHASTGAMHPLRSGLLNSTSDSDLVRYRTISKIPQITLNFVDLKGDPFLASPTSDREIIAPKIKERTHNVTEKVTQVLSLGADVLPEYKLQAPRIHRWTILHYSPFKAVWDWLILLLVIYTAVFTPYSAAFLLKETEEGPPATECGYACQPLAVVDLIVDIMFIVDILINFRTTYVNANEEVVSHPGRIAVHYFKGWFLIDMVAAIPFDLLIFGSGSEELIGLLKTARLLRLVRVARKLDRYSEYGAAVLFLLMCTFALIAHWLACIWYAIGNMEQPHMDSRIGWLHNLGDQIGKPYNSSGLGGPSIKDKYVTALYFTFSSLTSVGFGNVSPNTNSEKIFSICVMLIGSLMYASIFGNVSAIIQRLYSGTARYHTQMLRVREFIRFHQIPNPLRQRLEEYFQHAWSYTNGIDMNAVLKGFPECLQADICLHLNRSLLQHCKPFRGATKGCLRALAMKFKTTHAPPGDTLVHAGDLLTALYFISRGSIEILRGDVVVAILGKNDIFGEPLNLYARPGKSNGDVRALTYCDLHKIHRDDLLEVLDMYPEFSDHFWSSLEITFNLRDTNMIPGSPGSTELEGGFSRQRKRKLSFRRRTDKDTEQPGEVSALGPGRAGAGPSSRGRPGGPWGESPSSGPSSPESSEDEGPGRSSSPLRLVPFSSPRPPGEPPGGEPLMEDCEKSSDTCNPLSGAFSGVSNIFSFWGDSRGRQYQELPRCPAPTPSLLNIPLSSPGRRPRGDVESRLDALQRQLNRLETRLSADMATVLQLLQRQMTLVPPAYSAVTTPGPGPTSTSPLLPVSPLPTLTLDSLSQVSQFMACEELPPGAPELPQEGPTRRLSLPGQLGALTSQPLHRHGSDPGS

| Compound | IC50 |
| --- | --- |
| COc1ncc2cc1NS(=O)(=O)c1cccc(c1)C(=O)NCc1cncc(c1)-c1cnc3ccc-2nn13 | > 30000 nM |
| COc1ncc2cc1NS(=O)(=O)c1cccc(c1)C(=O)NCc1cccc(c1)-c1cnn3ccc-2nc13 | > 30000 nM |
| COc1ncc2cc1NS(=O)(=O)c1cccc(c1)C(=O)NCc1cncc(c1)Cc1cnc3sc-2nn13 | > 30000 nM |

Species on record: Homo sapiens
Experiment: Selectivity ratio of IC50 for recombinant human GST tagged mTOR (1360 to 2549 residues) expressed in baculovirus expression system to IC50 for human full length p110alpha (1 to 1068 residues) expressed in baculovirus-infected Sf21 cells
How it was run: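 mTOR activity measured by LanthaScreen assay. PI3K-α activity measured by ADP Hunter Plus (ADP accumulation, fluorescence ex 544/em 580 nm), normalized to no-compound control and fitted to a sigmoid dose-response curve. IC50s are the average of two independent experiments. Ratio is mTOR IC50 over PI3K-α IC50.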

| Compound | Ratio IC50 |
| --- | --- |
| COc1ncc2cc1NS(=O)(=O)c1cccc(c1)C(=O)NCc1cncc(c1)-c1cnc3ccc-2nn13 | 5.5 |
| COc1ncc2cc1NS(=O)(=O)c1cccc(c1)C(=O)NCc1cccc(c1)-c1cnn3ccc-2nc13 | > 22 |
| COc1ncc2cc1NS(=O)(=O)c1cccc(c1)C(=O)NCc1cncc(c1)Cc1cnc3sc-2nn13 | 40.4 |

Target: Serine/threonine-protein kinase mTOR (Homo sapiens, UniProt P42345)
Experiment: Inhibition of recombinant human GST tagged mTOR (1360 to 2549 residues) expressed in baculovirus expression system measured by LanthaScreen assay
How it was run: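 mTOR inhibition measured by LanthaScreen assay; IC50 values average two independent experiments.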

| IC50 | Compound |
| --- | --- |
| 16.7 nM | COc1ncc2cc1NS(=O)(=O)c1cccc(c1)C(=O)NCc1cncc(c1)-c1cnc3ccc-2nn13 |
| > 10000 nM | COc1ncc2cc1NS(=O)(=O)c1cccc(c1)C(=O)NCc1cccc(c1)-c1cnn3ccc-2nc13 |
| 361 nM | COc1ncc2cc1NS(=O)(=O)c1cccc(c1)C(=O)NCc1cncc(c1)Cc1cnc3sc-2nn13 |

Test system: not listed separately
Experiment: Inhibition of PI3K/mTOR in human U2OS cells assessed as inhibition of AKT1 phosphorylation at Ser473 residue by C-ELISA
Assay type: cell-based
How it was run: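 U2OS osteosarcoma cells grown in 0.1% FBS and serum-stimulated. Endogenous phospho-AKT1 Ser473 quantified by cell-based ELISA with chemiluminescent substrate. Signal plotted against inhibitor concentration and fitted to a sigmoid dose-response curve.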

| EC50 | Compound |
| --- | --- |
| 99.4 nM | COc1ncc2cc1NS(=O)(=O)c1cccc(c1)C(=O)NCc1cncc(c1)-c1cnc3ccc-2nn13 |
